These results are taken from article PMC4919611 (EBioMedicine, 2016).

The target in experiment [1] is T1, CBFβ-RUNX1 Runt domain binding (Homo sapiens, UniProt Q13951).
T1 sequence (Q13951 1-141): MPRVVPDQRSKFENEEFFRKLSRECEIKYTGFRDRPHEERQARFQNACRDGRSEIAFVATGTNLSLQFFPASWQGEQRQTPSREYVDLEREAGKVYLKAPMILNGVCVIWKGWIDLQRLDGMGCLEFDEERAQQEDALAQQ
Nature of the experiment: FRET assay of CBFβ. The following applies: inhibition of CBFβ-Runt domain binding. A digest of the protocol: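 FRET binding assay using 100 nM Cerulean-Runt domain and 100 nM Venus-CBFβ across a test compound concentration series. Read-out was the emission ratio at 525/474 nm. Run in duplicate.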

For experiment [2], the system named is panel of 11 leukemia cell lines. The experiment in a line: Viability of a panel of 11 leukemia cell lines. The class given is cell-based. The following applies: 48 h treatment, 11 cell lines. A digest of the protocol:
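Eleven leukemia lines grown in IMDM with 10% FBS. Plated at 5 × 10^5 cells/ml and treated 48 h with test compound at several doses or DMSO. DAPI-stained; at least 2 × 10^4 events acquired by flow cytometry. Viability taken as percent DAPI-negative cells relative to control.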

The target in a further experiment is T2, CBFβ (Homo sapiens, UniProt Q13951).
T2 sequence (Q13951 1-141): T1 sequence (Q13951 1-141)
The experiment in a line: NMR detection of interaction with CBFβ. It counts as binding. A digest of the protocol: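 CBFβ (1-141) in 50 mM KPi pH 7.5, 0.1 mM EDTA, 1 mM DTT, 5% DMSO, 5% D2O. HSQC: 150 μM protein titrated with 600 μM test compound at 800 MHz; 15N/13C shift perturbations taken with versus without compound. STD: 200 μM CBFβ, 2 mM compound, 600 MHz, 25 °C, saturation 500–2000 ms, on-resonance 0.4 ppm, off-resonance 30 ppm.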

In the next experiment the target is RUNX1 Runt domain (Homo sapiens, UniProt Q01196). The experiment in a line: NMR detection of interaction with RUNX1 Runt domain. It counts as binding.
Experiment [3] has as its system CBFβ-Runt domain interaction. The following applies: ref Cunningham et al., 2012; cited from earlier work.
In a further experiment the test system is CBFβ-RUNX1 binding. The note with it: ref Cunningham et al., 2012; cited from earlier work.

RUNX1 Runt domain, sequence (Q01196 50-178 limits assumed): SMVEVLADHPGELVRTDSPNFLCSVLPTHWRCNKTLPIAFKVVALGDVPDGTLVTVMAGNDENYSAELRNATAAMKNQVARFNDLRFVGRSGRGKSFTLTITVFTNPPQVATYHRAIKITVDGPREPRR

On to `c1ccc(-c2nc3ccccc3[nH]2)nc1` [AI-4-88], for which the “activity in the FRET assay (in words)” value in experiment [1] is “complete loss of activity”. Further, the “growth inhibition / activity against leukemia cell lines (in words)” value in experiment [2] is recorded as “did not observe any activity”.

Regarding `O=C1CN=C(c2ccc[nH]2)c2cc(Cl)ccc2N1` [Ro5-3335], the “activity in the FRET assay (in words)” value in experiment [1] was “no effect”. The “interaction with CBFβ by NMR” value on CBFβ is listed as “could not detect any interaction”. In addition, at RUNX1 Runt domain, the “interaction with RUNX1 Runt domain by NMR” value is given as “could not detect any interaction”. In addition, the “effect in the alpha screen assay” value in experiment [3] was “does not show significant effects”. The “effect on CBFβ-RUNX1 binding in cells” value in the experiment with CBFβ-RUNX1 binding is on record as “does not show an effect”.
